The results in this text go back to ChEMBL document CHEMBL1156119 (J Med Chem, 2009).

Usually EC50 stands for the concentration that produces a half-maximal response.

What all share (assay type): cell-based
Test [1] relates to SMB. As to the kind of experiment: Antiprion activity against Scrapie prion protein-mediated scrapie in mouse SMB cells assessed as remaining PrP-Sc level at 20 uM after 5 days by Bradford assay relative to control. The method, boiled down: (§1)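 SMB scrapie-infected mouse cells, non-neuronal, in medium 199 with 10% newborn calf and 5% fetal calf serum, seeded at 3 × 10⁴ cells/well and attached for 24 h. Compound DMSO stocks were diluted via HBSS into medium and applied for 5 days. Lysates of ~30-40 μg protein/well were dot-blotted, digested with proteinase K at 75 μg mL⁻¹ (1 h, 37 °C) and denatured in 1.8 M guanidine thiocyanate. Read-out was %PrP^Sc versus DMSO-only control, in triplicate.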

The nature of test [2]: Antiprion activity against Scrapie prion protein-mediated scrapie in mouse SMB cells assessed as remaining PrP-Sc level after 5 days by Bradford assay. The note with it: 120 h. The method, boiled down:
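Same SMB dot-blot protocol with 5-day exposure. Compounds were rescreened over a range of concentrations to fit an EC₅₀ from dose-response curves. Each determination was run in triplicate, in at least two independent experiments. PrP^Sc was measured relative to an untreated DMSO-only control.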

For test [3], the system named is SMB. Put plainly: Antiprion activity against Scrapie prion protein-mediated scrapie in mouse SMB cells assessed as remaining PrP-Sc level at 1 uM after 5 days by Bradford assay relative to control. The method, boiled down: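 Compound DMSO stocks were diluted via HBSS into medium and applied for 5 days. Lysates of ~30-40 μg protein/well were dot-blotted, digested with proteinase K at 75 μg mL⁻¹ (1 h, 37 °C) and denatured in 1.8 M guanidine thiocyanate. Read-out was %PrP^Sc versus DMSO-only control, in triplicate.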

Test [4] deals with SMB. As to the kind of experiment: Antiprion activity against Scrapie prion protein-mediated scrapie in mouse SMB cells assessed as remaining PrP-Sc level at 10 uM after 5 days by Bradford assay relative to control. The method, boiled down: as §1

`Cn1cc(C(=O)C(=O)Nc2cccc3ccccc23)c2ccccc21`: the Remaining PrP-Sc level in the test with SMB [1] came to 121%. `Cn1cc(C(=O)C(=O)Nc2ccccc2)c2ccccc21`: the EC50 in test [2] came out at 6900 nM. Further, in the test with SMB [1], the Remaining PrP-Sc level came out at 81.4%.

In the case of `O=C(C(=O)N1CCOCC1)c1c[nH]c2ccccc12`, the Remaining PrP-Sc level in the test with SMB [1] is 80.3%. Regarding `COc1ccc(NC(=O)C(=O)c2cn(C)c3ccccc23)cc1`, the EC50 in test [2] turned out to be 68 nM. For the same molecule, in the test with SMB [3], the Activity was determined as 11.6%.

Take `Cn1cc(C(=O)C(=O)NCc2cccnc2)c2ccccc21`: the Remaining PrP-Sc level with SMB [4] was 117%. As for `Cc1[nH]c2ccccc2c1C(=O)C(=O)Nc1cccc(CO)c1`, in the test with SMB [1], the Remaining PrP-Sc level is 80.8%. The same measure, in the same setting: next, `O=C(NCc1ccccc1)C(=O)c1c[nH]c2ccccc12`: 90%. Regarding `Cc1ccc(NC(=O)C(=O)c2c[nH]c3ccccc23)cc1`, in test [2], the EC50 was 130 nM. Besides, the Activity in the test with SMB [3] worked out at 4.1%. Take `COc1ccc(NC(=O)C(=O)c2c(C)[nH]c3ccccc23)cc1`: the Remaining PrP-Sc level in the test on SMB [1] was found to be 72.4%. The same measure, in the same setting: next, `O=C(Nc1cccc2c(O)cccc12)C(=O)c1c[nH]c2ccccc12`: 101%. As for `O=C(Nc1ccc(-c2cnco2)cc1)C(=O)c1c[nH]c2ccccc12`, in test [2], the EC50 was determined as 19 nM. Besides, in the test on SMB [3], the Activity came out at 16.8%. As to `O=C(Nc1ccc(-n2cccn2)cc1)C(=O)c1c[nH]c2ccccc12`, the EC50 in test [2] was 1 nM. In the test on SMB [3], the Activity amounted to 7%. As for `COc1cccc(NC(=O)C(=O)c2c(C)[nH]c3ccccc23)c1`, the Remaining PrP-Sc level in the test with SMB [1] turned out to be 133%. The same measure, in the same setting: the same measure for `Cc1[nH]c2ccccc2c1C(=O)C(=O)Nc1ccc(O)cc1`: 83.1%; for `Cn1cc(C(=O)C(=O)Nc2cccc(CO)c2)c2ccccc21`: 137%. With `COc1cc(NC(=O)C(=O)c2c(C)[nH]c3ccccc23)ncn1`, in the test with SMB [1], the Remaining PrP-Sc level was found to be 69.7%.

As for `Cc1[nH]c2ccccc2c1C(=O)C(=O)NCc1cccnc1`, the Remaining PrP-Sc level with SMB [1] came to 73.7%. Still for that read-out and setting: next, `COc1cc(NC(=O)C(=O)c2c[nH]c3ccccc23)cc(OC)c1`: 75.4%; `CCCCNC(=O)C(=O)c1c[nH]c2ccccc12`: 80.8%; `O=C(Nc1cc(F)c(F)c(F)c1)C(=O)c1c[nH]c2ccccc12`: 62.5%. Still for that read-out and setting: the same measure for `C=CCNC(=O)C(=O)c1c[nH]c2ccccc12`: 158%.

As for `O=C(Nc1ccc(OC(F)(F)F)cc1)C(=O)c1c[nH]c2ccccc12`, the EC50 in test [2] was determined as 380 nM. Moreover, the Activity with SMB [3] was found to be 6.7%. With `O=C(Nc1ccc(Cl)cc1)C(=O)c1c[nH]c2ccccc12`, the half-maximal effective concentration (EC50) in test [2] is 65 nM. Moreover, the Activity with SMB [3] is 5.9%. As for `Cc1[nH]c2ccccc2c1C(=O)C(=O)Nc1cccc(Oc2ccccc2)c1`, the Remaining PrP-Sc level with SMB [4] stood at 103%.

With `Cc1[nH]c2ccccc2c1C(=O)C(=O)Nc1cccc(F)c1`, the Remaining PrP-Sc level in the test on SMB [1] was 64%. As for `O=C(Nc1ccc(F)c(F)c1)C(=O)c1c[nH]c2ccccc12`, the EC50 in test [2] amounted to 320 nM. For the same molecule, the Activity in the test with SMB [3] worked out at 1.4%. With `Cc1[nH]c2ccccc2c1C(=O)C(=O)N1CCOCC1`, in the test with SMB [1], the Remaining PrP-Sc level turned out to be 81.9%. As to `Cn1cc(C(=O)C(=O)N2CCOCC2)c2ccccc21`, in the test on SMB [1], the Remaining PrP-Sc level was 100%. For `Cn1cc(C(=O)C(=O)Nc2cccc3c(O)cccc23)c2ccccc21`, the Remaining PrP-Sc level in the test on SMB [1] stood at 114%. For the molecule `O=C(Nc1ccc(C(F)(F)F)cc1)C(=O)c1c[nH]c2ccccc12`, the EC50 in test [2] came to 290 nM. Moreover, the Activity in the test on SMB [3] is 6.1%. `CCCCNC(=O)C(=O)c1cn(C)c2ccccc12`: the Remaining PrP-Sc level in the test on SMB [1] is 124%. With `O=C(NCc1cccnc1)C(=O)c1c[nH]c2ccccc12`, in the test on SMB [1], the Remaining PrP-Sc level stood at 107%.

As to `CSc1ccc(CNC(=O)C(=O)c2c[nH]c3ccccc23)cc1`, in test [2], the EC50 was 40 nM. In addition, the Activity in the test with SMB [3] was 5.6%. `O=C(Nc1cccc2ccccc12)C(=O)c1c[nH]c2ccccc12`: the Remaining PrP-Sc level in the test with SMB [1] was found to be 135%. Turning to `COc1ccc(NC(=O)C(=O)c2c[nH]c3ccccc23)cn1`, the EC50 in test [2] came to 120 nM. Besides, the Activity in the test with SMB [3] was 4.9%. For `O=C(NCc1ccco1)C(=O)c1c[nH]c2ccccc12`, the Remaining PrP-Sc level in the test with SMB [1] was determined as 95.2%. On to `Cc1[nH]c2ccccc2c1C(=O)C(=O)Nc1cccc2ccccc12`, for which, in the test with SMB [1], the Remaining PrP-Sc level was determined as 96.3%. Turning to `Cc1[nH]c2ccccc2c1C(=O)C(=O)Nc1cccc(C#N)c1`, in the test on SMB [1], the Remaining PrP-Sc level was found to be 78.5%. On the same count and under the same terms, the same measure for `CC(=O)c1cccc(NC(=O)C(=O)c2c(C)[nH]c3ccccc23)c1`: 84.4%; for `COc1cccc(CNC(=O)C(=O)c2c[nH]c3ccccc23)c1`: 104%. Take `CCOc1ccc(CNC(=O)C(=O)c2c[nH]c3ccccc23)cc1`: in test [2], the EC50 was found to be 60 nM. Also, the Activity with SMB [3] is 6.5%.

With `O=C(Nc1ccc(-n2cccc2)cc1)C(=O)c1c[nH]c2ccccc12`, in test [2], the EC50 turned out to be 6 nM. Also, the Activity in the test on SMB [3] is 17.1%. For `CCc1cccc(NC(=O)C(=O)c2cn(C)c3ccccc23)c1`, the Remaining PrP-Sc level with SMB [1] was 132%. As to `Cc1ccc(NC(=O)C(=O)c2c[nH]c3ccccc23)cc1C`, the EC50 in test [2] amounted to 1200 nM. For the same molecule, the Activity with SMB [3] was found to be 48.7%. Regarding `O=C(C(=O)N1CCCCC1)c1c[nH]c2ccccc12`, the Remaining PrP-Sc level in the test on SMB [1] was determined as 112%. As to `Cc1ccccc1NC(=O)C(=O)c1c[nH]c2ccccc12`, the Remaining PrP-Sc level in the test on SMB [1] was 93.8%. On the same count and under the same terms, next, `CC(=O)c1cccc(NC(=O)C(=O)c2cn(C)c3ccccc23)c1`: 157%. As to `N#Cc1cccc(NC(=O)C(=O)c2c[nH]c3ccccc23)c1`, the Remaining PrP-Sc level in the test on SMB [1] was found to be 70.1%. Consider `O=C(Nc1ccccc1Cl)C(=O)c1c[nH]c2ccccc12`, for which, in the test with SMB [1], the Remaining PrP-Sc level is 85.4%. With `CC(=O)c1cccc(NC(=O)C(=O)c2c[nH]c3ccccc23)c1`, the Remaining PrP-Sc level in the test with SMB [4] worked out at 98.8%. `COc1cc(NC(=O)C(=O)c2c[nH]c3ccccc23)cc(OC)c1OC`: in the test on SMB [1], the Remaining PrP-Sc level came to 143%.

As for `O=C(Nc1cccc(Oc2ccccc2)c1)C(=O)c1c[nH]c2ccccc12`, in the test with SMB [1], the Remaining PrP-Sc level turned out to be 98.3%. For `COc1ccc(CNC(=O)C(=O)c2c[nH]c3ccccc23)cc1`, the Remaining PrP-Sc level in the test on SMB [1] is 104%. With `O=C(Nc1ccc(F)cc1)C(=O)c1c[nH]c2ccccc12`, the EC50 in test [2] turned out to be 64 nM. The Activity with SMB [3] came to 10.3%. For `CN(C)c1ccc(NC(=O)C(=O)c2c[nH]c3ccccc23)cc1`, in test [2], the EC50 came to 26 nM. Besides, the Activity with SMB [3] came out at 7.2%.

For `COc1ccc(CNC(=O)C(=O)c2c[nH]c3ccccc23)cc1OC`, the EC50 in test [2] came out at 520 nM. Further, the Activity with SMB [3] stood at 19.3%. The like results for `COc1cc(NC(=O)C(=O)c2c[nH]c3ccccc23)ncn1` were, in that order, 680 nM and 23%.

Regarding `CCc1cccc(NC(=O)C(=O)c2c(C)[nH]c3ccccc23)c1`, in the test with SMB [1], the Remaining PrP-Sc level came to 78.8%. As to `O=C(Nc1cccc(O)c1)C(=O)c1c[nH]c2ccccc12`, the EC50 in test [2] stood at 820 nM. For the same molecule, in the test on SMB [3], the Activity was 52.4%. For `COc1cccc(NC(=O)C(=O)c2cn(C)c3ccccc23)c1`, in test [2], the half-maximal effective concentration (EC50) was 4730 nM. Moreover, in the test on SMB [1], the Remaining PrP-Sc level is 61.8%. `O=C(Nc1cccc2ccc(O)cc12)C(=O)c1c[nH]c2ccccc12`: the Remaining PrP-Sc level in the test with SMB [1] came out at 115%. With `O=C(NC1CCCCC1)C(=O)c1c[nH]c2ccccc12`, in the test with SMB [1], the Remaining PrP-Sc level came out at 83.1%. On to `Cn1cc(C(=O)C(=O)NCc2ccco2)c2ccccc21`, for which the Remaining PrP-Sc level in the test on SMB [1] came to 109%. With `Cn1cc(C(=O)C(=O)Nc2cccc(F)c2)c2ccccc21`, the Remaining PrP-Sc level in the test with SMB [1] was 11.6%.
